Screens: PubChem, The Scripps Research Institute Molecular Screening Center
CHRM4 antagonist = blocks acetylcholine activation of human M4 receptor; inhibition, % at 3 µM; 360,000 tested, 0.73% active; CHO-hM4 cells, ACh EC80, Fluo-8 calcium fluorescence; AID 624125;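 active means inhibition above its plate's cutoff, the mean inhibition of sample wells plus 3 SD, cut at about 27% in these data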;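 further: 0% = acetylcholine EC80 with DMSO and 100% = DMSO without agonist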
M4 ag = CHRM4 agonism in calcium assay; CHO-K1 hM4/Gqi5, Fluo-8 calcium fluorescence; vehicle 0%, full acetylcholine response 100%; 360,000 tested, 0.14% active; P08173; activation, % at 3 µM; AID 624127;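 active means activation above the run mean over all test wells plus 3 SD, cut at about 32% in these data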;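 further: peak over basal fluorescence ratio per well then scaled between controls; 0% = DMSO wells and 100% = acetylcholine at EC100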
TAAR1 antag = antagonists of human TAAR1. Q96RJ0. CHO RD-HGA16 TAAR1, Fluo-8 calcium fluorescence, antagonist. inhibition, % at 3 µM. 360,000 tested, 1.5% active. AID 624466;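 active means inhibition above a per-plate cutoff, the mean inhibition of test compounds on that plate plus 3 SD, cut at about 49% in these data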;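 further: 0% = DMSO plus EC80 beta-PEA response and 100% = DMSO alone without agonist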
Target sequence (Q96RJ0 whole entry, looked up): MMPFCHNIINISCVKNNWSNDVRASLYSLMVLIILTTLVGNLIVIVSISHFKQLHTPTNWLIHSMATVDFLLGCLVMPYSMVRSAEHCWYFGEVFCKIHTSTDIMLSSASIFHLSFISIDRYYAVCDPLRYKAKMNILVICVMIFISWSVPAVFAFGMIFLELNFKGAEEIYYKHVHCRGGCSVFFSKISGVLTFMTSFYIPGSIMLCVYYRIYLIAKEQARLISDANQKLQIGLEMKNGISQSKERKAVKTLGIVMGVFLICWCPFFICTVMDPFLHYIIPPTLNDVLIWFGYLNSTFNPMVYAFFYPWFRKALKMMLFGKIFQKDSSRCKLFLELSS
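Material: CHO RD-HGA16 cells bearing hTAAR1; compound dosing: one-point dosing, 3 µM nominal final; schedule: dye loading 75 min at 37 °C, then 30 min room temperature; measured by: calcium fluorescence with Fluo-8; control set: vehicle and agonist controls; replication: n of 1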
TAAR1 ag = agonists of human TAAR1; CHO RD-HGA16 TAAR1, Fluo-8 calcium fluorescence; vehicle wells 0%, saturating PEA agonist 100%; 360,000 tested, 0.99% active; Q96RJ0; activation, % at 3 µM;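 active means activation above the mean activation of all test compounds in the run plus 3 SD, cut at about 38% in these data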
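Test system: RD-HGA16 (CHO) cells co-expressing Gα16 and hTAAR1; dosing: one-point dosing at 3 µM (nominal); timing: 17-24 h seeding, 75 min 37 °C dye, 30 min RT; signal: kinetic Fluo-8 calcium fluorescence; read-out basis: % activation relative to PEA EC100 response; controls: DMSO and PEA EC100; replicates: n 1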
CHRM4 PAM = CHRM4 positive allosteric modulation; P08173; CHO-K1 hM4/Gqi5, Fluo-8 calcium fluorescence, ACh EC20; 0% = ACh EC20, 100% = maximal ACh; activation, % at 3 µM; 360,000 tested, 0.4% active; AID 624126;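 active means activation above its plate's cutoff, the mean activation of sample wells plus 3 SD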
TAAR1 ag conf = human TAAR1 agonism, confirmed | shares compounds with TAAR1 ag | CHO RD-HGA16 TAAR1, Fluo-8 calcium fluorescence; scaled: DMSO 0%, maximal phenethylamine 100% | activation, % at 3 µM | 2,400 tested, 82% active | AID 651783;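 active means activation above a cutoff set at the run's mean compound activation plus 3 SD, cut at about 39% in these data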
Ga16 ag counter = counter-screen for TAAR1 agonists: nonselective agonists in parental cells; CHO-Ga16 parental, Fluo-8 calcium fluorescence; normalized to maximal ATP response, DMSO zero; 2,400 tested, 50% active; shares compounds with TAAR1 ag; AID 651787; activation, % at 3 µM;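 active means activation above the run cutoff, the mean activation over all tested wells plus 3 SD, cut at about 12% in these data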;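 further: 0% = DMSO wells and 100% = maximal ATP response on the peak over basal ratio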
TAAR1 desens = counter-screen for human TAAR1 agonists: agonists that desensitize TAAR1; inhibition, % at 3 µM; AID 651951; CHO RD-HGA16 hTAAR1, Fluo-8 calcium, beta-PEA response inhibition; 2,400 tested, 46% active; shares compounds with TAAR1 ag;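 active means inhibition above the run cutoff, the mean inhibition of all test compounds plus 3 SD, cut at about 49% in these data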;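 further: beta-PEA stimulus applied at its EC80; loss of beta-PEA calcium signal after compound pretreatment read as receptor desensitization; 0% = DMSO with beta-PEA at EC80 and 100% = DMSO alone without agonist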
Ga16 antag count = nonselective Ga16 antagonist in TAAR1 agonist counter-screen. shares compounds with TAAR1 ag. inhibition, % at 3 µM. CHO-Ga16 ATP-induced calcium, Fluo-8 fluorescence. 2,400 tested, 39% active. AID 651952;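 active means inhibition above the plate's mean compound inhibition plus 3 SD, computed per plate, cut at about 22% in these data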;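 further: 0% = EC80 ATP with DMSO and 100% = DMSO wells without ATP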
Numbers without * were called inactive; . = not tested or not shown. An excerpt weighted towards active compounds, which were near 3% of everything screened.

SMILES | CHRM4 antagonist | M4 ag | TAAR1 antag | TAAR1 ag | CHRM4 PAM | TAAR1 ag conf | Ga16 ag counter | TAAR1 desens | Ga16 antag count
O=C(NCc1ccccc1)C1CCCN(c2ncnc3c2nc2n3CCCCC2)C1 (stereo unspecified) | -7 | 5 | -10 | 1 | -6 | . | . | . | .
O=C(Nc1ccccc1)[C@@H]1CC=C[C@@H]2CCN(Cc3ccc(Cl)c(Cl)c3)C(=O)[C@@H]21 | 8 | 0 | 17 | 57* | 5 | 51* | 12* | 17 | 2
CCOC(=O)[C@]12CCC=C1N(Cc1ccc3c(c1)OCO3)C(=O)[C@H](CC(=O)NCC13CC4CC(CC(C4)C1)C3)C2 | 2 | -1 | -25 | 2 | -7 | . | . | . | .
CC1CC(=Cc2ccc(N)cc2)C(=O)O1 (stereo unspecified) | -12 | 1 | 4 | 2 | 5 | . | . | . | .
O=C(NNC(=O)c1ccc(NC(=O)c2ccccc2)cc1)c1ccccc1 | -4 | 3 | 16 | 61* | -1 | 22 | 0 | 14 | 3
O=C1NC(=Nc2ccccc2)S/C1=C\c1cccnc1 | -4 | 2 | -39 | 2 | -1 | . | . | . | .
Cc1ccc(C23CC4CC(CC(CN)(C4)C2)C3)cc1 | -8 | 18 | 12 | 10 | 4 | . | . | . | .
CN(C)c1ccc(C(=O)/C=C/c2ccc(Br)cc2)cc1 | -7 | 1 | -14 | 2 | 5 | . | . | . | .
Cc1ccccc1N1C(=O)c2ccccc2N2C(=O)c3ccccc3C12 (stereo unspecified) | -3 | 1 | -11 | -1 | -3 | . | . | . | .
Cc1cc2c(cc1C)-n1nnnc1C(N(C)CCc1ccccc1)C(=O)N2 (stereo unspecified) | 3 | 9 | 18 | 54* | -5 | 65* | 6 | 36 | 10
CC1=CC(C)(C)N2C(=O)C3(SCC(=O)N3c3ccc(F)cc3)c3cc(C)cc1c32 (stereo unspecified) | -14 | 8 | 34 | 54* | 8 | 39* | 25* | 27 | 28*
Cc1ccc(-c2cc(C(=O)Nc3cc(C(=O)O)ccc3C)c3ccccc3n2)cc1 | -7 | 16 | 16 | 11 | -12 | . | . | . | .
O=C(C1CC1)N1CCc2cc(S(=O)(=O)NCc3ccccc3)ccc21 | 8 | 12 | 37 | 68* | -9 | 5 | 8 | 15 | 18
COc1ccc(S(=O)(=O)N2CCN(c3ncccn3)CC2)cc1[N+](=O)[O-] | -13 | -1 | 27 | 94* | 0 | 9 | 7 | 1 | 5
Cc1cc(C)nc(/N=C(\N)Nc2ccc(CC(=O)OC(C)C)cc2)n1 | 83* | 113* | 101* | 109* | -20 | 120* | 85* | 106* | 97*
CN(C)CCCN1CC(=O)N2CCc3ccc(Br)cc3C2CC1=O (stereo unspecified) | . | . | -20 | 1 | . | . | . | . | .
Cc1ccc(NC(=O)COc2cccc3ccc(C)nc23)c(Br)c1 | 0 | 7 | 89* | 87* | -11 | 3 | 5 | 28 | 22*
CC(C)(C)CN1CCNC(=O)C1CC(=O)NCCc1ccccc1F (stereo unspecified) | 9 | 1 | . | . | -5 | . | 2 | . | 5
O=C(O)c1ccc(CNCc2cc(Cl)ccc2O)cc1 | -3 | -1 | 4 | 8 | 6 | . | . | . | .
O=C(COC(=O)c1ccc(-c2ccccc2)cc1)Nc1ccccc1-c1ccccc1 | -2 | -1 | 43 | 2 | 4 | . | . | . | .
Cc1ccccc1C(=O)NNC(=S)NC(=O)c1ccccc1 | 1 | 41* | 55* | 123* | -5 | 135* | 112* | 100* | 78*
COc1ccc(C(=O)c2[nH]c(N)c(C(=O)c3c[nH]c4ccccc34)c2-c2ccc(F)c(OC)c2)cc1 | . | . | 15 | 8 | . | . | . | . | .
O=C(N[C@H](C(=O)N1CCC[C@H]1C(=O)NCCc1ccccc1Cl)C1CCCCC1)c1ccccc1 | . | . | 66* | 64* | . | 76* | 2 | 85* | -2
CC(=O)NC(c1ccccc1)c1nc(-c2cccc(C#N)c2)cs1 (stereo unspecified) | -2 | 1 | -2 | 3 | 1 | . | . | . | .
Cc1cccc(C)c1Cn1c(C)c(C(=O)NCc2ccc([N+](=O)[O-])cc2)sc1=O | 11 | 17 | 49* | 62* | -10 | 47* | 29* | 53* | 41*
SMILES | CHRM4 antagonist | M4 ag | TAAR1 antag | TAAR1 ag | CHRM4 PAM | TAAR1 ag conf | Ga16 ag counter | TAAR1 desens | Ga16 antag count
COc1cccc(C(=O)N2CCC[C@@H]2C(=O)N2CCC[C@@H]2C(=O)NCc2ccccc2)c1 | . | . | -29 | 1 | . | . | . | . | .
Cc1cc(-c2csc(N)n2)c(C)n1CCC(C)C | -2 | 1 | -11 | 2 | 14 | . | . | . | .
COc1ccc(S(=O)(=O)Cc2ccc(C(=O)N3CCc4ccccc4C3)o2)cc1 | -2 | 3 | 61* | 61* | -6 | 92* | 23* | 76* | 12
CC(=O)C(C(C)=O)c1cc(NS(=O)(=O)c2ccccc2)ccc1NS(=O)(=O)c1ccccc1 | 10 | 14 | 42 | 102* | 1 | 67* | 44* | 49* | 22*
CSc1nc2c(=O)[nH]cnc2s1 | . | . | -8 | 1 | . | . | . | . | .
CCOC(=O)Cc1nnc(NC(=O)Nc2ccccc2)s1 | -1 | 1 | 26 | 45* | 0 | 67* | 4 | 42 | 4
O=C(CCN1CCC(c2ccccc2)C1)c1ccc2c(c1)OCCO2 (stereo unspecified) | 8 | 1 | 83* | 83* | -10 | 80* | 6 | 86* | 11
C[C@H](CO)N1C[C@H](C)[C@@H](CN(C)C(=O)Cc2cccnc2)Oc2ncc(C#CCc3ccccc3)cc2C1=O | . | . | 0 | 1 | . | . | . | . | .
Cc1ccc(/C=N\Nc2cn[nH]c(=O)c2Cl)cc1 | -4 | -3 | -2 | 41* | 2 | 62* | 0 | 24 | 9
CC(C)c1ccc(OCC(=O)NNC(=S)NC(=O)c2ccco2)c(Br)c1 | 3 | 0 | 7 | 44* | -1 | 81* | 59* | 70* | 51*
